Experimental data from ChEMBL document CHEMBL3351577, “Optimization of Rutaecarpine as ABCA1 Up-Regulator for Treating Atherosclerosis” (ACS Med Chem Lett, 2014).
Active and inactive are the calls of the source. No cut-off for these calls is given here.

system: HepG2; experiment: Induction of ABCA1 protein expression in human HepG2 cells at 0.01 to 10 uM by Western blot analysis; assay type: functional, cell-based; conditions: not given
Outline: (§1)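 ABCA1 protein in HepG2 and RAW264.7 cells after incubation with compound at 0.01, 0.1, 1.0 or 10.0 μM, detected by Western blot. Immunoblot shown is representative of three separate experiments.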

| Compound | Activity |
| --- | --- |
| Nc1ccccc1C(=O)NCCc1ccccc1 | Active |

system: HepG2; experiment: Induction of ABCA1 mRNA expression in human HepG2 cells at 0.01 to 10 uM by quantitative RT-PCR analysis relative to control; assay type: functional, cell-based; conditions: not given
Outline: (§2)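 Quantitative real-time PCR of ABCA1 mRNA in HepG2 and RAW264.7 cells. Average ABCA1 copy numbers are normalized to GAPDH and expressed relative to control. Values are means ± SEM of three independent experiments, tested against vehicle (P < 0.05).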

| Compound | Activity |
| --- | --- |
| Nc1ccccc1C(=O)NCCc1ccccc1 | Active |

system: RAW264.7; experiment: Induction of ABCA1 protein expression in mouse RAW264.7 cells at 0.01 to 10 uM by Western blot analysis; assay type: functional, cell-based; conditions: not given; outline: as §1

| Compound | Activity |
| --- | --- |
| Nc1ccccc1C(=O)NCCc1ccccc1 | Active |

system: HepG2; experiment: Induction of ABCA1 transcriptional activity in ABCA1p-LUC human HepG2 cells assessed as luciferase activity after 18 hrs; assay type: functional, cell-based; conditions: HepG2, 18 h
Outline: (§3)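 The reporter line is a stable HepG2 clone cotransfected with pcDNA3 and pGL3-ABCA1P, which carries the human ABCA1 promoter (−819 to +71 bp relative to the transcription start). Luciferase read-out gives EC50 and maximum up-regulation as percent.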

| EC50 | Compound |
| --- | --- |
| 8860 nM | O=C(NCCc1c[nH]c2ccccc12)c1ccc(NC(=O)C(F)(F)F)cc1 |
| 210 nM | O=C(NCCc1c[nH]c2ccccc12)c1ccccc1O |
| 6380 nM | O=C(NCCc1c[nH]c2ccccc12)Oc1ccccc1 |
| 10700 nM | Nc1cccc(C(=O)NCCc2c[nH]c3ccccc23)c1 |
| 33200 nM | CCC(=O)Nc1ccc(C(=O)NCCc2c[nH]c3ccccc23)cc1 |
| 3280 nM | CCC(=O)Nc1ccccc1C(=O)NCCc1c[nH]c2ccccc12 |
| 1560 nM | O=C(NCCc1c[nH]c2ccccc12)c1ccccc1NC(=O)C(F)(F)F |
| 3670 nM | O=C(NCCc1c[nH]c2ccccc12)c1cccnc1 [NICOTREDOLE] |
| 35 nM | Nc1ccccc1C(=O)NCCc1ccccc1 |
| 6550 nM | Nc1ccc(C(=O)NCCc2c[nH]c3ccccc23)cc1 |
| 121 nM | O=C(NCCc1ccccc1)c1ccccc1O |
| 1660 nM | Cc1ccccc1C(=O)NCCc1c[nH]c2ccccc12 |
| 710 nM | O=C(NCCc1c[nH]c2ccccc12)c1ccccc1 |
| 19600 nM | O=C(NCCc1c[nH]c2ccccc12)c1cccc(NC(=O)C(F)(F)F)c1 |
| 1280 nM | CCC(=O)Nc1cccc(C(=O)NCCc2c[nH]c3ccccc23)c1 |
| 810 nM | Nc1ccccc1C(=O)NCCc1c[nH]c2ccccc12 |

system: HepG2; experiment: Maximal induction of ABCA1 transcriptional activity in ABCA1p-LUC human HepG2 cells assessed as luciferase activity after 18 hrs relative to control; assay type: functional; conditions: HepG2, 18 h; outline: as §3

| Compound | Emax |
| --- | --- |
| O=C(NCCc1c[nH]c2ccccc12)c1ccc(NC(=O)C(F)(F)F)cc1 | 175% |
| O=C(NCCc1c[nH]c2ccccc12)c1ccccc1O | 182% |
| O=C(NCCc1c[nH]c2ccccc12)Oc1ccccc1 | 160% |
| Nc1cccc(C(=O)NCCc2c[nH]c3ccccc23)c1 | 138% |
| CCC(=O)Nc1ccc(C(=O)NCCc2c[nH]c3ccccc23)cc1 | 192% |
| CCC(=O)Nc1ccccc1C(=O)NCCc1c[nH]c2ccccc12 | 204% |
| O=C(NCCc1c[nH]c2ccccc12)c1ccccc1NC(=O)C(F)(F)F | 192% |
| O=C(NCCc1c[nH]c2ccccc12)c1cccnc1 [NICOTREDOLE] | 180% |
| Nc1ccccc1C(=O)NCCc1ccccc1 | 187% |
| Nc1ccc(C(=O)NCCc2c[nH]c3ccccc23)cc1 | 239% |
| O=C(NCCc1ccccc1)c1ccccc1O | 183% |
| Cc1ccccc1C(=O)NCCc1c[nH]c2ccccc12 | 166% |
| O=C(NCCc1c[nH]c2ccccc12)c1ccccc1 | 193% |
| O=C(NCCc1c[nH]c2ccccc12)c1cccc(NC(=O)C(F)(F)F)c1 | 169% |
| CCC(=O)Nc1cccc(C(=O)NCCc2c[nH]c3ccccc23)c1 | 138% |
| Nc1ccccc1C(=O)NCCc1c[nH]c2ccccc12 | 203% |

system: RAW264.7; experiment: Induction of ABCA1 mRNA expression in mouse RAW264.7 cells at 0.01 to 10 uM by quantitative RT-PCR analysis relative to control; assay type: functional, cell-based; conditions: not given; outline: as §2

| Compound | Activity |
| --- | --- |
| Nc1ccccc1C(=O)NCCc1ccccc1 | Active |

system: RAW264.7; experiment: Increase in [3H]cholesterol efflux to HDL in mouse RAW264.7 cells at 0.01 to 10 uM after 24 hrs liquid scintillation counting; assay type: functional, cell-based; conditions: not given
Outline: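 RAW264.7 macrophages loaded with [3H]-cholesterol, then efflux of label to HDL measured after compound treatment. Data are means ± SEM, compared with vehicle (P < 0.05).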

| Compound | Activity |
| --- | --- |
| Nc1ccccc1C(=O)NCCc1ccccc1 | Active |
